Holding throughout (assay type): functional
Assay [1] has as its system Staphylococcus aureus. The experiment in a line: Antibacterial activity against vancomycin-resistant Staphylococcus aureus VRS1 after 15 passages by agar dilution method. Put shortly: (§1)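 Daily serial passage for up to 50 days at 35°C for 24 h in 1 ml MHB. […] Each transfer used 10 µl from the tube nearest the MIC (1–2 dilutions below) with the same turbidity as the drug-free control. […] MICs were measured by agar dilution, with changes given as log2 steps.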
(In general: In agar dilution the substance is mixed into plates at graded concentrations.)

Assay [2] relates to Staphylococcus aureus. The experiment in a line: Antibacterial activity against Staphylococcus aureus 145 after 37 passages by agar dilution method. Put shortly:
(§2)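 Serial passage under drug. Inoculum was ~1 × 10^6 CFU/ml from overnight MHA growth, in 1 ml MHB at 35°C for 24 h. Drug ranged from 4 log2 steps above to 3 log2 steps below the MIC. […] MIC change is given as log2 steps.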

Assay [3] has as its system Staphylococcus epidermidis. In words: Antibacterial activity against coagulase-negative Staphylococcus epidermidis 057 after 50 passages by agar dilution method. An outline of the steps: as §2
In assay [4] the test system is Staphylococcus epidermidis. The experiment in a line: Antibacterial activity against coagulase-negative Staphylococcus epidermidis 225 after 50 passages by agar dilution method. An outline of the steps:
as §2

Assay [5] relates to Staphylococcus epidermidis. In words: Antibacterial activity against methicillin-susceptible coagulase-negative Staphylococcus epidermidis 057 after 50 passages by agar dilution method. An outline of the steps:
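Daily serial passage for up to 50 days at 35°C for 24 h in 1 ml MHB. Each transfer used 10 µl from the tube nearest the MIC (1–2 dilutions below) with the same turbidity as the drug-free control. MICs were measured by agar dilution, with changes given as log2 steps.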

Assay [6] deals with Staphylococcus epidermidis. The experiment in a line: Antibacterial activity against methicillin-resistant, vancomycin-intermediate coagulase-negative Staphylococcus epidermidis 225 after 38 passages by agar dilution method. Put shortly: as §1
Assay [7] has as its system Staphylococcus epidermidis. In words: Antibacterial activity against methicillin-resistant, Linezolid non-susceptible coagulase-negative Staphylococcus epidermidis 345 after 33 passages by agar dilution method. Put shortly: as §1
The subject of assay [8] is Staphylococcus aureus. In words: Antibacterial activity against Staphylococcus aureus 145 after 50 passages by agar dilution method. An outline of the steps: as §2
The test system of assay [9] is Staphylococcus aureus. In words: Antibacterial activity against methicillin-resistant Staphylococcus aureus 145 after 50 passages by agar dilution method. An outline of the steps: as §2
The test system of assay [10] is Staphylococcus epidermidis. The experiment in a line: Antibacterial activity against methicillin-resistant, vancomycin-intermediate coagulase-negative Staphylococcus epidermidis 225 after 36 passages by agar dilution method. An outline of the steps:
as §1

The subject of assay [11] is Staphylococcus aureus. The experiment in a line: Antibacterial activity against methicillin-resistant and vancomycin-resistant Staphylococcus aureus VRS1 after 25 passages by agar dilution method. Put shortly:
as §1

Assay [12] relates to Staphylococcus aureus. In words: Antibacterial activity against vancomycin-resistant Staphylococcus aureus VRS1 after 25 passages by agar dilution method. Put shortly:
as §1

Structures are written as SMILES. Converted amounts (≈) assume the structure as drawn.

One may read the MIC as the lowest concentration found to suppress growth. Take `COc1ncc(C2c3ccccc3C=NN2C(=O)/C=C/c2cc(Cc3cnc(N)nc3N)cc(OC)c2OC)cn1` (configuration not stated): the MIC in the assay with Staphylococcus aureus [1] is greater than 128 µg/mL; against Staphylococcus aureus [2], greater than 128 µg/mL; in assay [3] it was 128 µg/mL (≈ 232 µM); in assay [4], 128 µg/mL (≈ 232 µM); in [5], 128 µg/mL (≈ 232 µM).

As to `COc1cc(Cc2cnc(N)nc2N)cc(/C=C/C(=O)N2N=Cc3ccccc3C2c2cnc(N(C)C)nc2)c1OC` (configuration not stated), the MIC in [6] and in assay [7] was greater than 128 µg/mL in each case.

With `COc1cc(Cc2cnc(N)nc2N)cc(/C=C/C(=O)N2N=Cc3ccccc3C2c2cnc(N3CCOCC3)nc2)c1OC` (configuration not stated), the MIC was 128 µg/mL (≈ 211 µM) in the assay with Staphylococcus aureus [8]; 128 µg/mL (≈ 211 µM) in the assay on Staphylococcus aureus [9]; greater than 128 µg/mL in [10]; greater than 128 µg/mL against Staphylococcus aureus [11]; greater than 128 µg/mL in the assay on Staphylococcus aureus [12].

Values taken from ChEMBL document CHEMBL1649147, “Antistaphylococcal activity of dihydrophthalazine antifolates, a family of novel antibacterial drugs” (2009).
